What was measured:
[1] = target: von Hippel-Lindau disease tumor suppressor/Indoleamine 2,3-dioxygenase 1 (Homo sapiens) (UniProt P14902+P40337); test: Protac activity at IDO1/VHL in IFNgamma-stimulated human U87 cells assessed as IDO1 degradation at 10 uM measured after 24 hrs by Western blotting analysis relative to control; type: cell-based
Summary of the method: (§1)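 U87 GBM cells primed with human IFNγ 50 ng/mL for 24 h, then exposed to PROTAC at 10 μM for 24 h. Lysates run on western blot; IDO1 bands quantified by densitometry and expressed as percent of normalized IDO1 protein level.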

[2] = target: Protein cereblon/Indoleamine 2,3-dioxygenase 1 (Homo sapiens, UniProt P14902+Q96SW2); test: Protac activity at IDO1/CRBN in IFNgamma-stimulated human U87 cells assessed as IDO1 degradation at 10 uM measured after 24 hrs by Western blotting analysis relative to control; type: cell-based; summary of the method: as §1
Sequence of Protein cereblon/Indoleamine 2,3-dioxygenase 1 (P14902 whole entry, looked up): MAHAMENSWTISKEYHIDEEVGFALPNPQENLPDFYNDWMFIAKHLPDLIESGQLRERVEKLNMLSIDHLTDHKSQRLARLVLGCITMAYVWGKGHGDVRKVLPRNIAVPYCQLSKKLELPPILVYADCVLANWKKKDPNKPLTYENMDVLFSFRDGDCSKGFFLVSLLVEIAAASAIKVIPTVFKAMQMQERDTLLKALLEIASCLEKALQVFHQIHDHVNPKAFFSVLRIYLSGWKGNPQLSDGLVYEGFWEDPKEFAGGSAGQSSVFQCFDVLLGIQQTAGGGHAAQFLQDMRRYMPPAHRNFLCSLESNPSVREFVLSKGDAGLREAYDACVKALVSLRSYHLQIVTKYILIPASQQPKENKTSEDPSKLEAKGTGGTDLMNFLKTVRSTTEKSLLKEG
Sequence of Protein cereblon/Indoleamine 2,3-dioxygenase 1 (Q96SW2 whole entry, looked up): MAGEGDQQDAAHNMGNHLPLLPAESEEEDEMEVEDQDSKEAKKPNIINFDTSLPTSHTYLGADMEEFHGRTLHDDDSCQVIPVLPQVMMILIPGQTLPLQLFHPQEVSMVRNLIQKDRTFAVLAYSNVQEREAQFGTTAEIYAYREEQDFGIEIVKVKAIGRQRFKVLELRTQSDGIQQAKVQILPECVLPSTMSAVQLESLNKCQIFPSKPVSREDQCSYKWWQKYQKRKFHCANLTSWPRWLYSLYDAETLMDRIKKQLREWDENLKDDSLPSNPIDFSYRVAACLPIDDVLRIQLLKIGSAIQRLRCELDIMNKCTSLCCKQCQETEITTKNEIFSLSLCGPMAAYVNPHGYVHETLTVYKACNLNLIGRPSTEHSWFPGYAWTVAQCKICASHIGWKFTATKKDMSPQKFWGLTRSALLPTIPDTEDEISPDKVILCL

Sequence of von Hippel-Lindau disease tumor suppressor/Indoleamine 2,3-dioxygenase 1 (Homo sapiens) (P14902 whole entry, looked up): as the sequence (P14902 whole entry, looked up) above
Sequence of von Hippel-Lindau disease tumor suppressor/Indoleamine 2,3-dioxygenase 1 (Homo sapiens) (P40337 whole entry, looked up): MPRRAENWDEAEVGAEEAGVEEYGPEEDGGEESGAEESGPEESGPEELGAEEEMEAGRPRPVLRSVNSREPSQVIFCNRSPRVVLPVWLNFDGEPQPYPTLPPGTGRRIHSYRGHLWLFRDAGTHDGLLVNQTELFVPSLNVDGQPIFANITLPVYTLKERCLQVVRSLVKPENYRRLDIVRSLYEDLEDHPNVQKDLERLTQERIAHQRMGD

Cc1ncsc1-c1ccc(CNC(=O)[C@@H]2C[C@@H](O)CN2C(=O)[C@@H](NCCOCCOCCOCCOCCOc2ccc(NC(=O)[C@H](C)[C@H]3CC[C@@H](c4ccnc5ccc(F)cc54)CC3)cc2)C(C)(C)C)cc1
Activity [1]: 0%

Cc1ncsc1-c1ccc(CNC(=O)[C@H]2C[C@H](O)CN2C(=O)[C@H](NCCCOc2cc(NC(=O)[C@H](C)[C@H]3CC[C@@H](c4ccnc5ccc(F)cc54)CC3)ccc2Cl)C(C)(C)C)cc1
Activity [1]: 0%

Cc1ncsc1-c1ccc(CNC(=O)[C@@H]2C[C@@H](O)CN2C(=O)[C@@H](NCCOCCOCCOc2cc(NC(=O)[C@H](C)[C@H]3CC[C@@H](c4ccnc5ccc(F)cc54)CC3)ccc2Cl)C(C)(C)C)cc1
Activity [1]: 0%

Cc1ncsc1-c1ccc(CNC(=O)[C@@H]2C[C@@H](O)CN2C(=O)[C@@H](NC(=O)C2(F)CC2)C(C)(C)C)c(OCCCCCCCOc2ccc(NC(=O)[C@H](C)[C@H]3CC[C@@H](c4ccnc5ccc(F)cc54)CC3)cc2)c1
Activity [1]: 41%

Cc1ncsc1-c1ccc(CNC(=O)[C@@H]2C[C@@H](O)CN2C(=O)[C@@H](NC(=O)C2(F)CC2)C(C)(C)C)c(OCCOCCOCCOCCOCCOCCOc2cc(NC(=O)[C@H](C)[C@H]3CC[C@@H](c4ccnc5ccc(F)cc54)CC3)ccc2Cl)c1
Activity [1]: 0%

Cc1ncsc1-c1ccc(CNC(=O)[C@@H]2C[C@@H](O)CN2C(=O)[C@@H](NCCOCCC(=O)N2CCC(Oc3ccc(NC(=O)[C@H](C)[C@H]4CC[C@@H](c5ccnc6ccc(F)cc65)CC4)cc3)CC2)C(C)(C)C)cc1
Activity [1]: 88%

Cc1ncsc1-c1ccc(CNC(=O)[C@@H]2C[C@@H](O)CN2C(=O)[C@@H](NC(=O)C2(F)CC2)C(C)(C)C)c(OCCOCCOc2ccc(NC(=O)[C@H](C)[C@H]3CC[C@@H](c4ccnc5ccc(F)cc54)CC3)cc2)c1
Activity [1]: 39%

Cc1ncsc1-c1ccc(CNC(=O)[C@@H]2C[C@@H](O)CN2C(=O)[C@@H](NC(=O)C2(F)CC2)C(C)(C)C)c(OCCCCOc2ccc(NC(=O)[C@H](C)[C@H]3CC[C@@H](c4ccnc5ccc(F)cc54)CC3)cc2)c1
Activity [1]: 10%

Cc1ncsc1-c1ccc(CNC(=O)[C@@H]2C[C@@H](O)CN2C(=O)[C@@H](NCCOCCOCCOCCOCCOc2cc(NC(=O)[C@H](C)[C@H]3CC[C@@H](c4ccnc5ccc(F)cc54)CC3)ccc2Cl)C(C)(C)C)cc1
Activity [1]: 0%

Cc1ncsc1-c1ccc(CNC(=O)[C@@H]2C[C@@H](O)CN2C(=O)[C@@H](NC(=O)C2(F)CC2)C(C)(C)C)c(OCCCOc2cc(NC(=O)[C@H](C)[C@H]3CC[C@@H](c4ccnc5ccc(F)cc54)CC3)ccc2Cl)c1
Activity [1]: 0%

Cc1ncsc1-c1ccc(CNC(=O)[C@@H]2C[C@@H](O)CN2C(=O)[C@@H](NC(=O)C2(F)CC2)C(C)(C)C)c(OCCOCCOCCOCCOCCOc2cc(NC(=O)[C@H](C)[C@H]3CC[C@@H](c4ccnc5ccc(F)cc54)CC3)ccc2Cl)c1
Activity [1]: 0%

Cc1ncsc1-c1ccc(CNC(=O)[C@@H]2C[C@@H](O)CN2C(=O)[C@@H](NC(=O)C2(F)CC2)C(C)(C)C)c(OCCOCCOCCOCCOCCOCCOc2ccc(NC(=O)[C@H](C)[C@H]3CC[C@@H](c4ccnc5ccc(F)cc54)CC3)cc2)c1
Activity [1]: 27%

Cc1ncsc1-c1ccc(CNC(=O)[C@@H]2C[C@@H](O)CN2C(=O)[C@@H](NCCOCCOc2ccc(NC(=O)[C@H](C)[C@H]3CC[C@@H](c4ccnc5ccc(F)cc54)CC3)cc2)C(C)(C)C)cc1
Activity [1]: 0%

Cc1ncsc1-c1ccc(CNC(=O)[C@@H]2C[C@@H](O)CN2C(=O)[C@@H](NC(=O)C2(F)CC2)C(C)(C)C)c(OCCOCCOc2cc(NC(=O)[C@H](C)[C@H]3CC[C@@H](c4ccnc5ccc(F)cc54)CC3)ccc2Cl)c1
Activity [1]: 23%

Cc1ncsc1-c1ccc(CNC(=O)[C@H]2C[C@H](O)CN2C(=O)[C@H](NCCCCCCCCCOc2cc(NC(=O)[C@H](C)[C@H]3CC[C@@H](c4ccnc5ccc(F)cc54)CC3)ccc2Cl)C(C)(C)C)cc1
Activity [1]: 3%

Cc1ncsc1-c1ccc(CNC(=O)[C@@H]2C[C@@H](O)CN2C(=O)[C@@H](NCCOCCOCCOc2ccc(NC(=O)[C@H](C)[C@H]3CC[C@@H](c4ccnc5ccc(F)cc54)CC3)cc2)C(C)(C)C)cc1
Activity [1]: 0%

Cc1ncsc1-c1ccc(CNC(=O)[C@@H]2C[C@@H](O)CN2C(=O)[C@@H](NC(=O)C2(F)CC2)C(C)(C)C)c(OCCOCCOCCC(=O)N2CCC(Oc3ccc(NC(=O)[C@H](C)[C@H]4CC[C@@H](c5ccnc6ccc(F)cc65)CC4)cc3)CC2)c1
Activity [1]: 3%

Cc1ncsc1-c1ccc(CNC(=O)[C@@H]2C[C@@H](O)CN2C(=O)[C@@H](NC(=O)C2(F)CC2)C(C)(C)C)c(OCCOCCOCCOc2cc(NC(=O)[C@H](C)[C@H]3CC[C@@H](c4ccnc5ccc(F)cc54)CC3)ccc2Cl)c1
Activity [1]: 0%

Cc1ncsc1-c1ccc(CNC(=O)[C@@H]2C[C@@H](O)CN2C(=O)[C@@H](NC(=O)C2(F)CC2)C(C)(C)C)c(OCCOCCOCCOc2ccc(NC(=O)[C@H](C)[C@H]3CC[C@@H](c4ccnc5ccc(F)cc54)CC3)cc2)c1
Activity [1]: 0%

Cc1ncsc1-c1ccc(CNC(=O)[C@@H]2C[C@@H](O)CN2C(=O)[C@@H](NC(=O)C2(F)CC2)C(C)(C)C)c(OCCOCCOCCC(=O)N2CC(Oc3ccc(NC(=O)[C@H](C)[C@H]4CC[C@@H](c5ccnc6ccc(F)cc65)CC4)cc3)C2)c1
Activity [1]: 91%

Cc1ncsc1-c1ccc(CNC(=O)[C@@H]2C[C@@H](O)CN2C(=O)[C@@H](NCCOCCOCCOCCOc2ccc(NC(=O)[C@H](C)[C@H]3CC[C@@H](c4ccnc5ccc(F)cc54)CC3)cc2)C(C)(C)C)cc1
Activity [1]: 0%

Cc1ncsc1-c1ccc(CNC(=O)[C@@H]2C[C@@H](O)CN2C(=O)[C@@H](NC(=O)C2(F)CC2)C(C)(C)C)c(OCCOCCC(=O)N2CC(Oc3ccc(NC(=O)[C@H](C)[C@H]4CC[C@@H](c5ccnc6ccc(F)cc65)CC4)cc3)C2)c1
Activity [1]: 20%

Cc1ncsc1-c1ccc(CNC(=O)[C@@H]2C[C@@H](O)CN2C(=O)[C@@H](NCCCCCCCOc2ccc(NC(=O)[C@H](C)[C@H]3CC[C@@H](c4ccnc5ccc(F)cc54)CC3)cc2)C(C)(C)C)cc1
Activity [1]: 0%

Cc1ncsc1-c1ccc(CNC(=O)[C@@H]2C[C@@H](O)CN2C(=O)[C@@H](NC(=O)C2(F)CC2)C(C)(C)C)c(OCCOCCC(=O)N2CCC(Oc3ccc(NC(=O)[C@H](C)[C@H]4CC[C@@H](c5ccnc6ccc(F)cc65)CC4)cc3)CC2)c1
Activity [1]: 72%

C[C@@H](C(=O)Nc1ccc(OC2CCN(CCCOCCNC(=O)COc3cccc4c3C(=O)N(C3CCC(=O)NC3=O)C4=O)CC2)cc1)[C@H]1CC[C@@H](c2ccnc3ccc(F)cc32)CC1 (stereo partly specified)
Activity [2]: 66%

C[C@@H](C(=O)Nc1ccc(Cl)c(OCCOCCOCCOCCNC(=O)COc2cccc3c2C(=O)N(C2CCC(=O)NC2=O)C3=O)c1)[C@H]1CC[C@@H](c2ccnc3ccc(F)cc32)CC1 (stereo partly specified)
Activity [2]: 0%

Cc1ncsc1-c1ccc(CNC(=O)[C@@H]2C[C@@H](O)CN2C(=O)[C@@H](NC(=O)C2(F)CC2)C(C)(C)C)c(OCCCCCCCCCOc2cc(NC(=O)[C@H](C)[C@H]3CC[C@@H](c4ccnc5ccc(F)cc54)CC3)ccc2Cl)c1
Activity [1]: 90%

C[C@@H](C(=O)Nc1ccc(OC2CCN(CCCOCCOCCNC(=O)COc3cccc4c3C(=O)N(C3CCC(=O)NC3=O)C4=O)CC2)cc1)[C@H]1CC[C@@H](c2ccnc3ccc(F)cc32)CC1 (stereo partly specified)
Activity [2]: 33%

C[C@@H](C(=O)Nc1ccc(OCCOCCOCCOCCOCCNC(=O)COc2cccc3c2C(=O)N(C2CCC(=O)NC2=O)C3=O)cc1)[C@H]1CC[C@@H](c2ccnc3ccc(F)cc32)CC1 (stereo partly specified)
Activity [2]: 0%

C[C@@H](C(=O)Nc1ccc(OCCOCCOCCNC(=O)COc2cccc3c2C(=O)N(C2CCC(=O)NC2=O)C3=O)cc1)[C@H]1CC[C@@H](c2ccnc3ccc(F)cc32)CC1 (stereo partly specified)
Activity [2]: 47%

Cc1ncsc1-c1ccc(CNC(=O)[C@@H]2C[C@@H](O)CN2C(=O)[C@@H](NC(=O)C2(F)CC2)C(C)(C)C)c(OCCCCCCOc2cc(NC(=O)[C@H](C)[C@H]3CC[C@@H](c4ccnc5ccc(F)cc54)CC3)ccc2Cl)c1
Activity [1]: 0%

C[C@@H](C(=O)Nc1ccc(OC2CCN(C(=O)CCOCCOCCNC(=O)COc3cccc4c3C(=O)N(C3CCC(=O)NC3=O)C4=O)CC2)cc1)[C@H]1CC[C@@H](c2ccnc3ccc(F)cc32)CC1 (stereo partly specified)
Activity [2]: 81%

Cc1ncsc1-c1ccc(CNC(=O)[C@@H]2C[C@@H](O)CN2C(=O)[C@@H](NC(=O)C2(F)CC2)C(C)(C)C)c(OCCOCCCN2CCC(Oc3ccc(NC(=O)[C@H](C)[C@H]4CC[C@@H](c5ccnc6ccc(F)cc65)CC4)cc3)CC2)c1
Activity [1]: 0%

Cc1ncsc1-c1ccc(CNC(=O)[C@@H]2C[C@@H](O)CN2C(=O)[C@@H](NCCOCCOCCOCCOCCOCCOc2cc(NC(=O)[C@H](C)[C@H]3CC[C@@H](c4ccnc5ccc(F)cc54)CC3)ccc2Cl)C(C)(C)C)cc1
Activity [1]: 0%

Cc1ncsc1-c1ccc(CNC(=O)[C@@H]2C[C@@H](O)CN2C(=O)[C@@H](NCCOCCOc2cc(NC(=O)[C@H](C)[C@H]3CC[C@@H](c4ccnc5ccc(F)cc54)CC3)ccc2Cl)C(C)(C)C)cc1
Activity [1]: 0%

C[C@@H](C(=O)Nc1ccc(OC2CN(C(=O)CCOCCOCCNc3cccc4c3C(=O)N(C3CCC(=O)NC3=O)C4=O)C2)cc1)[C@H]1CC[C@@H](c2ccnc3ccc(F)cc32)CC1 (stereo partly specified)
Activity [2]: 94%

Cc1ncsc1-c1ccc(CNC(=O)[C@@H]2C[C@@H](O)CN2C(=O)[C@@H](NCCOCCOCCOCCOCCOCCOc2cccc(NC(=O)[C@H](C)[C@H]3CC[C@@H](c4ccnc5ccc(F)cc54)CC3)c2)C(C)(C)C)cc1
Activity [1]: 0%

C[C@@H](C(=O)Nc1ccc(Cl)c(OCCCCCCCCCNc2cccc3c2C(=O)N(C2CCC(=O)NC2=O)C3=O)c1)[C@H]1CC[C@@H](c2ccnc3ccc(F)cc32)CC1 (stereo partly specified)
Activity [2]: 0%

C[C@@H](C(=O)Nc1ccc(Cl)c(OCCOCCOCCOCCOCCOCCNC(=O)COc2cccc3c2C(=O)N(C2CCC(=O)NC2=O)C3=O)c1)[C@H]1CC[C@@H](c2ccnc3ccc(F)cc32)CC1 (stereo partly specified)
Activity [2]: 0%

C[C@@H](C(=O)Nc1ccc(OC2CCN(C(=O)CCOCCOc3cccc4c3C(=O)N(C3CCC(=O)NC3=O)C4=O)CC2)cc1)[C@H]1CC[C@@H](c2ccnc3ccc(F)cc32)CC1 (stereo partly specified)
Activity [2]: 45%

C[C@@H](C(=O)Nc1ccc(Cl)c(OCCOCCOCCOCCOc2cccc3c2C(=O)N(C2CCC(=O)NC2=O)C3=O)c1)[C@H]1CC[C@@H](c2ccnc3ccc(F)cc32)CC1 (stereo partly specified)
Activity [2]: 13%

From ChEMBL document CHEMBL5150051, “Identification and Characterization of a Novel Indoleamine 2,3-Dioxygenase 1 Protein Degrader for Glioblastoma” (J Med Chem, 2022)
